Data: article PMC5812400 (ESMO Open, 2018)
Entries after “also recorded” stand apart in the source; their conditions may differ.

System: adult patients with advanced non-haematological malignancies
Assay: Safety and tolerability
Format: in vivo, human
In short: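 Patients on milled oral capsules, fasted, in 28-day cycles. AEs and SAEs recorded from first dose through 30 days after last dose. Graded by NCI CTCAE v4.03 and coded to MedDRA v19.0. Relatedness to study drug judged by investigator.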

Q: `CC(C)n1nc(-c2ccc3oc(N)nc3c2)c2c(N)ncnc21` [TAK-228, Sapanisertib] was tested. Which “Drug-related AE: Dry mouth” value (QW 20 mg (n=7)) did it give?
A: 0 n (%)

Q: What about the “Drug-related AE: Fatigue” value (QW 20 mg (n=7)) of the same compound?
A: 3 (43) n (%)

Q: What about the “Drug-related AE: Hyperglycaemia” value (QW 20 mg (n=7)) of the same compound?
A: 0 n (%)

Q: What about the “Drug-related AE: Nausea” value (QW 20 mg (n=7)) of the same compound?
A: 4 (57) n (%)

Q: And the “Drug-related AE: Pruritus” value (QW 20 mg (n=7))?
A: 0 n (%)

Q: What about the “Drug-related AE: Rash (maculopapular)” value (QW 20 mg (n=7)) of the same compound?
A: 0 n (%)

Q: What about the “Drug-related AE: Stomatitis” value (QW 20 mg (n=7)) of the same compound?
A: 0 n (%)

Q: What about the “Drug-related AE: Vomiting” value (QW 20 mg (n=7)) of the same compound?
A: 2 (29) n (%)

Q: And the “Drug-related SAE” value (QW 20 mg (n=7))?
A: 0 n (%)

Q: And the “Drug-related grade ≥3 AE” value (QW 20 mg (n=7))?
A: 2 (29) n (%)

Q: And the “Grade ≥3 AE” value (QW 20 mg (n=7))?
A: 5 (71) n (%)

Q: And the “Grade ≥3 AE: Abdominal pain” value (QW 20 mg (n=7))?
A: 1 (14) n (%)

Q: And the “Grade ≥3 AE: Anaemia” value (QW 20 mg (n=7))?
A: 1 (14) n (%)

Q: What about the “Grade ≥3 AE: Diarrhoea” value (QW 20 mg (n=7)) of the same compound?
A: 1 (14) n (%)

Q: And the “Grade ≥3 AE: Hypercalcaemia” value (QW 20 mg (n=7))?
A: 0 n (%)

Q: What about the “Grade ≥3 AE: Hyperglycaemia” value (QW 20 mg (n=7)) of the same compound?
A: 0 n (%)

Q: And the “Grade ≥3 AE: Hypophosphataemia” value (QW 20 mg (n=7))?
A: 0 n (%)

Q: What about the “Grade ≥3 AE: Hypotension” value (QW 20 mg (n=7)) of the same compound?
A: 2 (29) n (%)

Q: What about the “Grade ≥3 AE: Nausea” value (QW 20 mg (n=7)) of the same compound?
A: 1 (14) n (%)

Q: What about the “Grade ≥3 AE: Vomiting” value (QW 20 mg (n=7)) of the same compound?
A: 1 (14) n (%)

Q: And the On-study deaths (QW 20 mg (n=7))?
A: 0 n (%)

Q: What about the SAE (QW 20 mg (n=7)) of the same compound?
A: 4 (57) n (%)

Q: And the “AE resulting in TAK-228 discontinuation” value (QW 30 mg (n=13))?
A: 3 (23) n (%)

Q: What about the “Drug-related AE” value (QW 30 mg (n=13)) of the same compound?
A: 11 (85) n (%)

Q: And the “Drug-related AE: Asthaenia” value (QW 30 mg (n=13))?
A: 0 n (%)

Q: And the “Drug-related AE: Decreased appetite” value (QW 30 mg (n=13))?
A: 2 (15) n (%)

Q: What about the “Drug-related AE: Dehydration” value (QW 30 mg (n=13)) of the same compound?
A: 0 n (%)

Q: And the “Drug-related AE: Diarrhoea” value (QW 30 mg (n=13))?
A: 2 (15) n (%)

Q: What about the “Drug-related AE: Dry mouth” value (QW 30 mg (n=13)) of the same compound?
A: 1 (8) n (%)

Q: What about the “Drug-related AE: Fatigue” value (QW 30 mg (n=13)) of the same compound?
A: 6 (46) n (%)

Q: What about the “Drug-related AE: Hyperglycaemia” value (QW 30 mg (n=13)) of the same compound?
A: 3 (23) n (%)

Q: What about the “Drug-related AE: Nausea” value (QW 30 mg (n=13)) of the same compound?
A: 5 (39) n (%)

Q: And the “Drug-related AE: Pruritus” value (QW 30 mg (n=13))?
A: 1 (8) n (%)

Q: What about the “Drug-related AE: Rash (maculopapular)” value (QW 30 mg (n=13)) of the same compound?
A: 2 (15) n (%)

Q: What about the “Drug-related AE: Stomatitis” value (QW 30 mg (n=13)) of the same compound?
A: 2 (15) n (%)

Q: And the “Drug-related AE: Vomiting” value (QW 30 mg (n=13))?
A: 7 (54) n (%)

Q: And the “Drug-related SAE” value (QW 30 mg (n=13))?
A: 2 (15) n (%)

Q: And the “Drug-related grade ≥3 AE” value (QW 30 mg (n=13))?
A: 4 (31) n (%)

Q: And the “Grade ≥3 AE” value (QW 30 mg (n=13))?
A: 7 (54) n (%)

Q: And the “Grade ≥3 AE: Abdominal pain” value (QW 30 mg (n=13))?
A: 1 (8) n (%)

Q: And the “Grade ≥3 AE: Anaemia” value (QW 30 mg (n=13))?
A: 1 (8) n (%)

Q: And the “Grade ≥3 AE: Hypercalcaemia” value (QW 30 mg (n=13))?
A: 2 (15) n (%)

Q: What about the “Grade ≥3 AE: Hyperglycaemia” value (QW 30 mg (n=13)) of the same compound?
A: 3 (23) n (%)

Q: What about the “Grade ≥3 AE: Hypophosphataemia” value (QW 30 mg (n=13)) of the same compound?
A: 1 (8) n (%)

Q: What about the “Grade ≥3 AE: Hypotension” value (QW 30 mg (n=13)) of the same compound?
A: 0 n (%)

Q: And the “Grade ≥3 AE: Nausea” value (QW 30 mg (n=13))?
A: 1 (8) n (%)

Q: And the “Grade ≥3 AE: Vomiting” value (QW 30 mg (n=13))?
A: 1 (8) n (%)

Q: What about the On-study deaths (QW 30 mg (n=13)) of the same compound?
A: 1 (8) n (%)

Q: And the SAE (QW 30 mg (n=13))?
A: 6 (46) n (%)

Q: What about the “AE resulting in TAK-228 discontinuation” value (QW Total (n=20)) of the same compound?
A: 3 (15) n (%)

Q: What about the “Drug-related AE” value (QW Total (n=20)) of the same compound?
A: 16 (80) n (%)

Q: What about the “Drug-related AE: Asthaenia” value (QW Total (n=20)) of the same compound?
A: 1 (5) n (%)

Q: And the “Drug-related AE: Decreased appetite” value (QW Total (n=20))?
A: 3 (15) n (%)

Q: And the “Drug-related AE: Dehydration” value (QW Total (n=20))?
A: 1 (5) n (%)

Q: And the “Drug-related AE: Diarrhoea” value (QW Total (n=20))?
A: 6 (30) n (%)

Q: What about the “Drug-related AE: Dry mouth” value (QW Total (n=20)) of the same compound?
A: 1 (5) n (%)

Q: What about the “Drug-related AE: Fatigue” value (QW Total (n=20)) of the same compound?
A: 9 (45) n (%)

Q: And the “Drug-related AE: Hyperglycaemia” value (QW Total (n=20))?
A: 3 (15) n (%)

Q: And the “Drug-related AE: Nausea” value (QW Total (n=20))?
A: 9 (45) n (%)

Q: And the “Drug-related AE: Pruritus” value (QW Total (n=20))?
A: 1 (5) n (%)

Q: What about the “Drug-related AE: Rash (maculopapular)” value (QW Total (n=20)) of the same compound?
A: 2 (10) n (%)

Q: And the “Drug-related AE: Stomatitis” value (QW Total (n=20))?
A: 2 (10) n (%)

Q: And the “Drug-related AE: Vomiting” value (QW Total (n=20))?
A: 9 (45) n (%)

Q: What about the “Drug-related SAE” value (QW Total (n=20)) of the same compound?
A: 2 (10) n (%)

Q: What about the “Drug-related grade ≥3 AE” value (QW Total (n=20)) of the same compound?
A: 6 (30) n (%)

Q: What about the “Grade ≥3 AE” value (QW Total (n=20)) of the same compound?
A: 12 (60) n (%)

Q: What about the “Grade ≥3 AE: Abdominal pain” value (QW Total (n=20)) of the same compound?
A: 2 (10) n (%)

Q: And the “Grade ≥3 AE: Anaemia” value (QW Total (n=20))?
A: 2 (10) n (%)

Q: What about the “Grade ≥3 AE: Diarrhoea” value (QW Total (n=20)) of the same compound?
A: 1 (5) n (%)

Q: And the “Grade ≥3 AE: Hypercalcaemia” value (QW Total (n=20))?
A: 2 (10) n (%)

Q: What about the “Grade ≥3 AE: Hyperglycaemia” value (QW Total (n=20)) of the same compound?
A: 3 (15) n (%)

Q: What about the “Grade ≥3 AE: Hypophosphataemia” value (QW Total (n=20)) of the same compound?
A: 1 (5) n (%)

Q: What about the “Grade ≥3 AE: Hypotension” value (QW Total (n=20)) of the same compound?
A: 2 (10) n (%)

Q: What about the “Grade ≥3 AE: Nausea” value (QW Total (n=20)) of the same compound?
A: 2 (10) n (%)

Q: What about the “Grade ≥3 AE: Vomiting” value (QW Total (n=20)) of the same compound?
A: 2 (10) n (%)

Q: What about the On-study deaths (QW Total (n=20)) of the same compound?
A: 1 (5) n (%)

Q: And the SAE (QW Total (n=20))?
A: 10 (50) n (%)

Q: What about the “Asthaenic conditions, patients” value (QW arm) of the same compound?
A: 60%

Q: What about the “Drug-related AE of any grade: diarrhoea” value (QW arm) of the same compound?
A: 30%

Q: What about the “Drug-related AE of any grade: fatigue” value (QW arm) of the same compound?
A: 45%

Q: What about the “Drug-related AE of any grade: nausea” value (QW arm) of the same compound?
A: 45%

Q: What about the “Drug-related AE of any grade: vomiting” value (QW arm) of the same compound?
A: 45%

Q: And the “Grade ≥3 AE: Abdominal pain” value (QW arm)?
A: 10%

Q: What about the “Grade ≥3 AE: Anaemia” value (QW arm) of the same compound?
A: 10%

Q: And the “Grade ≥3 AE: Hypercalcaemia” value (QW arm)?
A: 10%

Q: What about the “Grade ≥3 AE: Hyperglycaemia” value (QW arm) of the same compound?
A: 15%

Q: And the “Grade ≥3 AE: Hypotension” value (QW arm)?
A: 10%

Q: What about the “Grade ≥3 AE: Nausea” value (QW arm) of the same compound?
A: 10%

Q: What about the “Grade ≥3 AE: Vomiting” value (QW arm) of the same compound?
A: 10%

Q: What about the “SAEs, patients” value (QW arm) of the same compound?
A: 50%

Q: What about the “Patients experiencing AEs” value (TAK-228 QD arm) of the same compound?
A: 100%

Q: And the “Patients with drug-related AEs” value (TAK-228 QD arm)?
A: 94%

Q: What about the “Patients experiencing AEs” value (TAK-228 QW arm) of the same compound?
A: 95%

Q: And the “Patients with drug-related AEs” value (TAK-228 QW arm)?
A: 80%

Q: And the “AEs of interest (hyperglycaemia, rash, renal insufficiency, mucosal inflammation and asthaenic conditions), patients” value (all treatment arms)?
A: ≥ 10%

Q: And the “Most commonly reported drug-related AEs (fatigue, diarrhoea and nausea), patients” value (treatment period, across all treatment arms)?
A: ≥ 25%

Q: And the “On-study deaths and relatedness to study drugs” value (whole study, all arms)?
A: Three on-study deaths occurred, all considered unrelated to study drugs; also recorded: Three deaths occurred during the study, one in each treatment arm; none were considered related to study drugs
